Calls of active or inactive are those of the source.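 Rule for the calls, unless noted: active = GFP response above 150% of the DMSO level; inconclusive = fewer than 70 events counted for a yeast strain; inactive = the rest.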
Columns and labels:
[1] = hit retest on RPL19A-GFP reporter strain – cell-based, S. cerevisiae, flow cytometry, cherry picks, mother/daughter gates, confirmation (AID 2270;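 active = GFP response below 50% of the DMSO control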); details: 3 h, at 10 µM, stronger effect = lower value, 100 = same GFP as DMSO wells
[2] = yeast TOR pathway reporter LAP4-GFP change – cell-based, cherry picks, flow cytometry, mother/daughter gates, confirmation (AID 2271;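 active = GFP response above 150% of the DMSO control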;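 note: ratio of sample to DMSO plate mean so 100% equals DMSO level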); details: S. cerevisiae LAP4-GFP strain, 3 h, at 10 µM, stronger effect = higher value, 100 means same as DMSO control
Outline: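 System: GFP-fusion yeast strain; Incubation: compound exposure 3 h at 30 °C, end-over-end rotation; Measured by: GFP by flow cytometry; Read-out: median GFP fluorescence as percent of plate-mean DMSO wells; Medium: synthetic complete (SC) yeast growth medium; Compound: single test-compound dose, 10 µM final; Benchmarks: DMSO-only negative wells, rapamycin 400 ng/mL positive wells.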

[3] = TOR pathway reporter MEP2-GFP, retest of hits – S. cerevisiae, flow cytometry GFP, cherry picks, confirmation (AID 2272;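 active = GFP response above 150% of the DMSO control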;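 note: ratio of well signal to plate DMSO mean so 100% equals DMSO level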); details: S. cerevisiae MEP2-GFP strain, 3 h, at 10 µM, stronger effect = higher value
[4] = yeast AGP1-GFP fluorescence change, single-dose – cell-based, flow cytometry, S. cerevisiae, cherry picks, confirmation (AID 2273);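 note: median GFP channel fluorescence over the whole cell population gate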; details: S. cerevisiae AGP1-GFP strain, 3 h, at 10 µM
[5] = TOR pathway CIT2 reporter hit retest – S. cerevisiae, GFP fusion, cherry picks, mother/daughter gates, confirmation (AID 2274); details: S. cerevisiae CIT2-GFP strain, flow cytometry, 3 h, at 10 µM, stronger effect = higher value
[6] = measured here: daughter cell gate
[7] = measured here: mother cell gate
[8] = measured here: daughter cell gate response
[9] = measured here: mother cell gate response

SMILES	GFP response vs DMSO [1]	GFP response vs DMSO [1, 6]	GFP response vs DMSO [1, 7]	GFP response relative to DMSO [2]	GFP response relative to DMSO [2, 8]	GFP response relative to DMSO [2, 9]	GFP response vs DMSO [3]	GFP response, % of DMSO [4]	GFP response, % of DMSO [5]	GFP response, % of DMSO [5, 6]	GFP response, % of DMSO [5, 7]
Clc1ccc(C2=NNC(=NCc3ccccc3)SC2)cc1	95.6% (inactive)	94.6%	86.8%	97.9% (inactive)	97.6%	98.3%	98.3% (inactive)	93.9% (inactive)	99.7% (inactive)	101%	98.5%
Clc1ccccc1N=C1NN=C(c2cccs2)CS1	96.8% (inactive)	93.4%	95.7%	108% (inactive)	106%	113%	90.5% (inactive)	98.8% (inactive)	90.1% (inactive)	88.4%	89.5%
O=C(Oc1c(Cl)cc(Cl)c2cccnc12)c1ccco1	103% (inactive)	89.2%	100%	196% (active)	148%	199%	128% (inactive)	95.9% (inactive)	95.9% (inactive)	86.6%	93.2%
COc1ccc(NC(=O)CCN2CCN(S(=O)(=O)c3cc(Cl)ccc3OC)CC2)cc1	99% (inactive)	97.8%	94.3%	99.8% (inactive)	98.2%	96.2%	101% (inactive)	105% (inactive)	102% (inactive)	100%	102%
CCNC(=O)c1c(O)c2cccc3c2n(c1=O)CC3	103% (inactive)	101%	103%	103% (inactive)	101%	105%	94.7% (inactive)	99% (inactive)	98.8% (inactive)	101%	98.1%
O=c1[nH]c2c(=O)[nH]cnc2nc1-c1ccccc1	103% (inactive)	94.9%	96.3%	97% (inactive)	95.9%	88.8%	101% (inactive)	98.2% (inactive)	97.3% (inactive)	86.6%	89.5%
COc1cccc(-c2nnc(NC(=O)c3ccc(S(=O)(=O)N4CCOCC4)cc3)o2)c1	97.6% (inactive)	97.8%	96.5%	97.7% (inactive)	99%	97.4%	101% (inactive)	100% (inactive)	100% (inactive)	99.3%	100%
O=C(O)c1ccc(SCc2cnc(Cl)s2)cc1	104% (inactive)	96.7%	103%	116% (inactive)	99%	112%	110% (inactive)	114% (inactive)	108% (inactive)	101%	104%
Cc1cccc(Nc2nc(-c3ccccn3)cs2)n1	77.9% (inactive)	104%	66.6%	137% (inactive)	138%	120%	110% (inactive)	89.8% (inactive)	100% (inactive)	121%	83.7%
COc1ccc(/C=N/Nc2nc(-c3cccnc3)nc3ccccc23)cc1OC	100% (inactive)	99.3%	102%	129% (inactive)	130%	129%	137% (inactive)	104% (inactive)	144% (inactive)	143%	141%
O=c1c(-c2ccc(Cl)cc2)[n+]([O-])c2ccccc2n1O	103% (inactive)	102%	103%	193% (active)	141%	177%	112% (inactive)	93% (inactive)	92.1% (inactive)	90.9%	91%
O=C1C(Cl)=C(Nc2ccccc2O)C(=O)N1c1ccccc1	97.4% (inactive)	98%	97.1%	112% (inactive)	108%	113%	104% (inactive)	103% (inactive)	99.3% (inactive)	100%	98%
O=C(OCn1ncc(Br)c(Br)c1=O)c1ccc(F)cc1	99.7% (inactive)	99.8%	94.8%	210% (active)	183%	203%	116% (inactive)	106% (inactive)	99.3% (inactive)	108%	92.1%
O=C(N/N=C/c1ccccn1)c1sc2ccccc2c1Cl	103% (inactive)	94%	103%	118% (inactive)	114%	126%	114% (inactive)	99.3% (inactive)	84.7% (inactive)	88.9%	82.8%
COc1ccc(-n2c(N)c(C(=O)Nc3c(C)n(C)n(-c4ccccc4)c3=O)c3nc4ccccc4nc32)cc1	97.4% (inactive)	94.4%	98.1%	99.5% (inactive)	99.1%	99.4%	103% (inactive)	102% (inactive)	94.4% (inactive)	93.8%	94.4%
CCOc1ccc(Nc2nc(N(C)c3ccccc3)nc(N)c2[N+](=O)[O-])cc1	92.1% (inactive)	94.7%	91.7%	96.5% (inactive)	95%	95.6%	106% (inactive)	113% (inactive)	104% (inactive)	104%	106%
CCOC(=O)C(=CNNc1ccccc1)C(=O)OCC	106% (inactive)	105%	105%	136% (inactive)	133%	140%	113% (inactive)	102% (inactive)	103% (inactive)	101%	103%
CCOc1ccc(/C=C2\N=C(c3cccs3)OC2=O)cc1OC	95% (inactive)	95.2%	93.9%	98.2% (inactive)	97.5%	99.4%	101% (inactive)	94.5% (inactive)	97.3% (inactive)	95.6%	98.1%
NC(=O)c1ccc(Oc2ccc(-c3nnco3)cc2)c([N+](=O)[O-])c1	98.4% (inactive)	100%	99.1%	93.8% (inactive)	95.6%	94.2%	100% (inactive)	98.7% (inactive)	110% (inactive)	105%	112%
COc1ccc(N2C(=O)C(Cl)=C(Oc3cccc(OC)c3)C2=O)cc1	90.9% (inactive)	76.4%	79.9%	218% (active)	203%	227%	105% (inactive)	110% (inactive)	98.4% (inactive)	93.7%	80.8%
Cc1ccc(/C(N)=N/OC(=O)c2ccc(F)cc2)cc1	102% (inactive)	102%	99.2%	128% (inactive)	111%	129%	108% (inactive)	76.8% (inactive)	134% (inactive)	121%	133%
N#C/C(=C\c1c(N2CCN(c3ccccc3)CC2)nc2ccccn2c1=O)C(N)=O	104% (inactive)	99.1%	99.3%	97% (inactive)	97.5%	98.4%	105% (inactive)	106% (inactive)	98.8% (inactive)	99.2%	88.2%
COc1cccc(N=Cc2nc(-c3ccccc3)oc2OC(C)=O)c1	97.4% (inactive)	96.1%	98.7%	108% (inactive)	101%	113%	87.8% (inactive)	87.5% (inactive)	95.5% (inactive)	95.4%	95%
Fc1ccccc1-c1nc(NCCCN2CCOCC2)c2ccccc2n1	94.4% (inactive)	93.6%	95.6%	101% (inactive)	99.2%	98.3%	96.2% (inactive)	98.5% (inactive)	96.9% (inactive)	97.2%	97.3%
Oc1ccc(Cl)cc1-c1cc(-c2ccco2)[nH]n1	103% (inactive)	100%	104%	95% (inactive)	94.1%	96.2%	109% (inactive)	88.2% (inactive)	102% (inactive)	99.7%	101%
COc1cc(/C=C2/C(=O)ON=C2c2ccccc2)ccc1O	105% (inactive)	108%	100%	105% (inactive)	108%	102%	121% (inactive)	107% (inactive)	125% (inactive)	132%	112%
O=[N+]([O-])c1cc(O)c2ncccc2c1	99.1% (inactive)	94.2%	97.5%	205% (active)	200%	204%	114% (inactive)	94.3% (inactive)	122% (inactive)	112%	131%
